The source made the active and inactive calls. The calls are words filed in the database; no cut-off is given here.
Assays:
[1] = test system: Woodchuck hepatitis virus; assay: Antiviral activity against woodchuck hepatitis virus infected woodchucks assessed as log reduction of serum viral DNA per ml of serum after 4 weeks; assay type: functional
[2] = test system: Duck hepatitis B virus; assay: Antiviral activity against Duck hepatitis B virus chronically infected ducklings assessed as log reduction of serum viral DNA copies per ml of serum at 20 mg/kg, ip after 10 days; conditions: route intraperitoneal
[3] = test system: Duck hepatitis B virus; assay: Antiviral activity against Duck hepatitis B virus infected ip dosed ducklings assessed as log reduction of serum viral DNA copies per ml of serum after 10 days
[4] = test system: Duck hepatitis B virus; assay: Antiviral activity against Duck hepatitis B virus experimentally infected ducklings assessed as log reduction of serum viral DNA copies per ml of serum at 40 mg/kg, ip after 10 days; conditions: route intraperitoneal
[5] = Cmax in woodchuck hepatitis virus-negative woodchucks at 33.3 mg/kg, iv administered as single dose followed by dose of 33.3 mg/kg, po after 4 weeks washout period; assay type: ADME, organism-based; conditions: marmota monax, in vivo
In short: (§1)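 Three WHV-negative adult woodchucks got a 33.3 mg/kg iv bolus, with one saline control. After a 4-week washout the same three got 33.3 mg/kg orally. Blood was drawn predose and at 0.25–24 h. Serum APD and DXG were measured by HPLC-UV (LOQ 0.2 µM) and analysed noncompartmentally. AUC0-∞ used the trapezoidal rule, extrapolated by Clast/λz.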

[6] = test system: Woodchuck hepatitis virus; assay: Antiviral activity against woodchuck hepatitis virus chronically infected woodchucks assessed as log reduction of serum viral DNA at 10 mg/kg/day, po after 4 weeks; assay type: functional
In short: (§2)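 Chronic WHV-carrier adult woodchucks were stratified into groups of five and dosed orally once daily for 4 weeks (saline solution in liquid diet; diet-alone placebo). Serum WHV DNA was measured weekly by dot blot (sensitivity 1.0 x 10^7 WHVge/ml) or by triplicate real-time PCR (sensitivity 1.0 x 10^3 WHVge/ml) against pWHV8 standards. Log values were compared with week 0 and placebo by repeated-measures ANOVA with Holm-Sidak.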

[7] = test system: Woodchuck hepatitis virus; assay: Antiviral activity against woodchuck hepatitis virus chronically infected woodchucks assessed as log reduction of viral DNA replicative intermediates at 30 mg/kg/day, po after 4 weeks relative to control; assay type: functional, organism-based
In short: (§3)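 Liver biopsies were taken by ultrasound-guided needle under ketamine/xylazine anaesthesia. Timing was 1 week before and at the end of 4 weeks of once-daily oral dosing (1–30 mg/kg/day or placebo diet; five woodchucks per group). Samples were snap-frozen and stored at –70°C. Hepatic WHV DNA replicative intermediates were quantified by Southern blot hybridization and compared with placebo.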

[8] = Terminal elimination half life in woodchuck hepatitis virus-negative woodchucks at 33.3 mg/kg, iv administered as single dose; assay type: ADME, organism-based; set-up: dose 33.3 mg/kg, route intravenous; conditions: marmota monax, in vivo, read-out: beta t1/2 (converted); in short: as §1
[9] = AUC (0 to infinity) in woodchuck hepatitis virus-negative woodchucks at 33.3 mg/kg, iv administered as single dose; assay type: ADME, organism-based; set-up: time infinity, dose 33.3 mg/kg, route intravenous; conditions: marmota monax, plasma; in short: as §1
[10] = test system: Marmota monax; assay: Toxicity in woodchuck hepatitis virus chronically infected woodchucks assessed as change in body weight administered once daily for 4 weeks; assay type: organism-based; conditions: in vivo, 672 h
[11] = AUC (0 to infinity) in woodchuck hepatitis virus-negative woodchucks at 33.3 mg/kg, iv administered as single dose followed by dose of 33.3 mg/kg, po after 4 weeks washout period; assay type: ADME, organism-based; conditions: marmota monax, plasma; in short: as §1
[12] = test system: Woodchuck hepatitis virus; assay: Antiviral activity against woodchuck hepatitis virus chronically infected woodchucks assessed as reduction of viral DNA replicative intermediates at 10 mg/kg/day, po after 4 weeks; assay type: functional, organism-based; in short: as §3
[13] = Cmax in woodchuck hepatitis virus-negative woodchucks at 33.3 mg/kg, iv administered as single dose; assay type: ADME, organism-based; set-up: dose 33.3 mg/kg, route intravenous; conditions: marmota monax, in vivo; in short: as §1
[14] = Terminal elimination half life in orally dosed monkey; assay type: ADME, organism-based, Macaca mulatta; conditions: rhesus monkey, in vivo, po; read-out: beta t1/2 (converted)
[15] = test system: Woodchuck hepatitis virus; assay: Antiviral activity against woodchuck hepatitis virus chronically infected in woodchucks M7236 assessed as reduction in anti-WHs antibody levels at 30 mg/kg/day, po after 4 weeks; assay type: functional, organism-based
[16] = test system: Woodchuck hepatitis virus; assay: Antiviral activity against woodchuck hepatitis virus chronically infected in woodchucks M7250 assessed as reduction in anti-WHs antibody levels at 30 mg/kg/day, po after 4 weeks; assay type: functional, organism-based
[17] = test system: Woodchuck hepatitis virus; assay: Antiviral activity against woodchuck hepatitis virus chronically infected woodchucks assessed as reduction of viral DNA replicative intermediates at 3 mg/kg/day, po after 4 weeks; assay type: functional, organism-based; in short: as §3
[18] = test system: Woodchuck hepatitis virus; assay: Antiviral activity against woodchuck hepatitis virus chronically infected woodchucks assessed as log reduction of serum viral DNA at 3 mg/kg/day, po after 4 weeks; assay type: functional; in short: as §2
[19] = test system: Rhesus monkey; assay: AUC in po dosed rhesus monkey assessed as serum 9-(beta-D-1,3-dioxolan-4-yl)guanine level; assay type: ADME, organism-based, Macaca mulatta, Plasma; conditions: in vivo
[20] = Terminal elimination half life in orally dosed mouse; assay type: ADME, organism-based; conditions: in vivo, po, read-out: beta t1/2 (converted)
[21] = test system: Woodchuck hepatitis virus; assay: Antiviral activity against woodchuck hepatitis virus chronically infected woodchucks assessed as log reduction of serum viral DNA at 30 mg/kg/day, po after 4 weeks; assay type: functional; in short: as §2
[22] = Terminal elimination half life in woodchuck hepatitis virus-negative woodchucks at 33.3 mg/kg, iv administered as single dose followed by dose of 33.3 mg/kg, po after 4 weeks washout period; assay type: ADME, organism-based; conditions: marmota monax, in vivo, read-out: beta t1/2 (converted); in short: as §1
[23] = test system: Woodchuck hepatitis virus; assay: Antiviral activity against woodchuck hepatitis virus chronically infected in woodchucks assessed as reduction in anti-WHV core antigen antibody levels at 30 mg/kg/day, po after 4 weeks; assay type: functional, organism-based
[24] = test system: Woodchuck hepatitis virus; assay: Antiviral activity against woodchuck hepatitis virus chronically infected woodchucks assessed as reduction of serum viral DNA at 1 mg/kg/day, po after 4 weeks; assay type: functional, organism-based
In short: (§4)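 Chronic WHV carriers were stratified into groups of five. They were dosed orally once daily for 4 weeks at 1, 3, 10 or 30 mg/kg/day, or given liquid-diet placebo; drug was dissolved in saline and suspended in diet by syringe. Serum WHV DNA was measured weekly by triplicate dot blot (sensitivity 1.0 x 107 WHVge/ml) or triplicate real-time PCR (1.0 x 103 WHVge/ml) against pWHV8 standards. Log values were compared with pretreatment and placebo by repeated-measures ANOVA with Holm-Sidak tests.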

[25] = test system: Woodchuck hepatitis virus; assay: Antiviral activity against woodchuck hepatitis virus chronically infected orally dosed woodchucks assessed as reduction in serum viremia administered once daily for 4 weeks; assay type: functional, organism-based; in short: as §4
[26] = test system: Woodchuck hepatitis virus; assay: Antiviral activity against woodchuck hepatitis virus chronically infected woodchucks assessed as reduction of viral DNA replicative intermediates at 1 mg/kg/day, po after 4 weeks; assay type: functional, organism-based; in short: as §3
[27] = test system: Marmota monax; assay: Toxicity in woodchuck hepatitis virus chronically infected woodchuck assessed as serum sorbitol dehydrogenase level at 30 mg/kg/day, po after 4 weeks; assay type: organism-based; set-up: route oral; conditions: in vivo, 672 h
In short: (§5)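 Serum ALT and SDH were measured as hepatocellular injury markers in chronic WHV carriers dosed orally once daily for 4 weeks. Blood was drawn under ketamine (50 mg/kg) and xylazine (5 mg/kg) im anaesthesia before treatment and weekly during treatment.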

[28] = test system: Marmota monax; assay: Toxicity in woodchuck hepatitis virus chronically infected woodchuck assessed as serum alanine aminotransferase level at 30 mg/kg/day, po after 4 weeks; assay type: organism-based; set-up: route oral; conditions: in vivo, 672 h; in short: as §5
[29] = test system: Woodchuck hepatitis virus; assay: Antiviral activity against woodchuck hepatitis virus chronically infected in woodchucks assessed as reduction in viral surface antigen level in blood at 30 mg/kg/day, po after 4 weeks; assay type: functional
In short: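 Adult woodchucks chronically infected with WHV, in groups of five, got the drug dissolved in isotonic saline and suspended in a semisynthetic liquid diet, by oral dose syringe once daily for 4 weeks. Placebo was diet alone. Serum WHsAg was measured by WHV-specific enzyme immunoassay (optical density units) before, during and after treatment up to week 16.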

Q: For CC(=O)OCC(CCn1cnc2cnc(N)nc21)COC(C)=O [FAMCICLOVIR], which Activity [1] is on record?
A: 1.4

Q: Which Activity [2] does the source give for Nc1nc(N)c2ncn([C@H]3CO[C@@H](CO)O3)c2n1 [AMDOXOVIR] here?
A: 0.3

Q: What about the Activity [3] of the same compound?
A: Dose-dependent effect

Q: What about the Activity [4] of the same compound?
A: 0.9

Q: Which Activity [1] does the source give for Nc1ncnc2c1ncn2[C@H]1C[C@H](O)[C@@H](CO)O1 [DEOXYADENOSINE] here?
A: 1.5

Q: Which Activity [1] does the source give for Cc1cn([C@H]2O[C@@H](CO)[C@H](O)[C@H]2F)c(=O)[nH]c1=O [CLEVUDINE] here?
A: 8.2

Q: Which results are given for Nc1ncc2ncn([C@H]3CO[C@@H](CO)O3)c2n1?
A: Cmax [5]: 16.8 µM; Activity [6]: 0.7; Activity [7]: Active; half-life [8]: 1.7 h; AUC(0-inf) [9]: 203 µM·h; Activity [10]: Non-toxic; AUC(0-inf) [11]: 49.4 µM·h; Activity [12]: inactive; Cmax [13]: 112 µM; half-life [14]: 0.5 h; Activity [15]: inactive; Activity [16]: inactive; Activity [17]: inactive; Activity [18]: 0.4; %AUC [19]: 75%; half-life [20]: 0.3 h; Activity [21]: 1.9; half-life [22]: 3 h; Activity [23]: inactive; Activity [24]: inactive; Activity [25]: Dose-dependent effect; Activity [26]: inactive; Activity [27]: 211.5 IU/L; Activity [28]: 9.5 IU/L; fold change (FC) [29]: 1.4

Q: For Nc1ccn([C@@H]2CS[C@H](CO)O2)c(=O)n1 [LAMIVUDINE], which Activity [1] is on record?
A: 2.5

Q: Which Activity [1] does the source give for Nc1nc(=O)n([C@@H]2CS[C@H](CO)O2)cc1F [EMTRICITABINE] here?
A: 4.9

From ChEMBL document CHEMBL1154402, “Antiviral effect of orally administered (-)-beta-D-2-aminopurine dioxolane in woodchucks with chronic woodchuck hepatitis virus infection” (Antimicrob Agents Chemother, 2007)
